{"data": "Results pooled from the literature", "note": "Compare with care: the assays were run in different laboratories."}
{"test system": "male Kunming mouse, liver", "setting": "oral, 20 mg/kg", "endpoint": "MRT", "value": "5.7 h", "Structure (SMILES)": "CC(=O)O[C@@]12CO[C@@H]1C[C@H](O)[C@@]1(C)C(=O)[C@H](O)C3=C(C)[C@@H](OC(=O)[C@H](O)[C@@H](NC(=O)OC(C)(C)C)c4ccccc4)C[C@@](O)([C@@H](OC(=O)c4ccccc4)[C@H]21)C3(C)C"}
{"test system": "male BALB/c mouse, plasma", "setting": "intravenous, 20 mg/kg, single dose", "endpoint": "MRT(0-t)", "value": "0.71 h", "Structure (SMILES)": "C=CS(=O)(=O)c1ccc(Nc2nc(OCC3CCCCC3)c3nc[nH]c3n2)cc1"}
{"test": "metabolic stability", "test system": "human, liver microsomes", "setting": "1 µM", "endpoint": "half-life", "value": "> 3 h", "Structure (SMILES)": "NC(=O)N1c2ccccc2C=Cc2ccccc21"}
{"test system": "male CD-1 mouse, plasma", "setting": "intravenous, 1 mg/kg", "endpoint": "MRT(0-inf)", "value": "0.11 h", "Structure (SMILES)": "O=[N+]([O-])c1ccc(-c2ccc(O)cc2)c2cccnc12"}
{"test system": "male C57BL/6 mouse, plasma", "setting": "intraperitoneal, 10 mg/kg", "endpoint": "MRT(0-inf)", "value": "0.781 h", "Structure (SMILES)": "CCOc1ccc(N(C)S(=O)(=O)c2cc(Cl)sc2C(=O)Nc2cc(Cl)cc(C(=O)O)c2)cc1OC"}
{"test": "metabolic stability", "test system": "human, liver microsomes", "setting": "1 µM", "endpoint": "half-life", "value": "0.0137 h", "Structure (SMILES)": "CCC(CC)COC(=O)[C@H](C)N[P@](=O)(OC[C@@H]1C[C@@H](O)[C@H](n2cnc3c(N)ncnc32)O1)Oc1ccccc1"}
{"test system": "male C57BL/6 mouse, brain", "setting": "intraperitoneal, 10 mg/kg", "endpoint": "MRT(0-inf)", "value": "3.28 h", "Structure (SMILES)": "CCOC(=O)c1cc(Cl)cc(NC(=O)c2sc(Cl)cc2S(=O)(=O)N(C)c2ccc(OCC)c(OC)c2)c1"}
{"test system": "male CD-1 mouse, brain", "setting": "subcutaneous", "endpoint": "MRT(0-inf)", "value": "1.72 h", "Structure (SMILES)": "COc1cc(C(=O)OCCCN2CCCN(CCCOC(=O)c3cc(OC)c(OC)c(OC)c3)CC2)cc(OC)c1OC"}
{"test system": "mouse, plasma", "setting": "intraperitoneal, 15 mg/kg, single dose", "endpoint": "MRT", "value": "3.09 h", "Structure (SMILES)": "CCN1CCN(Cc2ccc(NC(=O)c3ccc(C)c(NC(=O)c4cncc(-c5cccs5)c4)c3)cc2C(F)(F)F)CC1"}
{"test": "metabolic stability", "test system": "human, plasma", "endpoint": "half-life", "value": "36.9 h", "Structure (SMILES)": "CSc1nccc(C(=O)N[C@@H](CCC(=O)O)C(=O)N[C@@H](Cc2ccc3ccccc3c2)C(=O)N[C@@H](CC(C)C)C(=O)NC2CC2c2ccccc2)n1 (stereo partly shown)"}
